Measurements taken from ChEMBL document CHEMBL3124841, “Discovery of vinyl sulfones as a novel class of neuroprotective agents toward Parkinson's disease therapy” (J Med Chem, 2014).

Assays:
[1] = biological target: T1, Nuclear factor erythroid 2-related factor 2 (Mus musculus) (UniProt Q60795); experiment: Induction of Nrf2-dependent HO1 protein level in mouse BV-2 cells at 20 uM after 24 hrs by sandwich ELISA relative to control; assay type: cell-based
T1 sequence (whole entry): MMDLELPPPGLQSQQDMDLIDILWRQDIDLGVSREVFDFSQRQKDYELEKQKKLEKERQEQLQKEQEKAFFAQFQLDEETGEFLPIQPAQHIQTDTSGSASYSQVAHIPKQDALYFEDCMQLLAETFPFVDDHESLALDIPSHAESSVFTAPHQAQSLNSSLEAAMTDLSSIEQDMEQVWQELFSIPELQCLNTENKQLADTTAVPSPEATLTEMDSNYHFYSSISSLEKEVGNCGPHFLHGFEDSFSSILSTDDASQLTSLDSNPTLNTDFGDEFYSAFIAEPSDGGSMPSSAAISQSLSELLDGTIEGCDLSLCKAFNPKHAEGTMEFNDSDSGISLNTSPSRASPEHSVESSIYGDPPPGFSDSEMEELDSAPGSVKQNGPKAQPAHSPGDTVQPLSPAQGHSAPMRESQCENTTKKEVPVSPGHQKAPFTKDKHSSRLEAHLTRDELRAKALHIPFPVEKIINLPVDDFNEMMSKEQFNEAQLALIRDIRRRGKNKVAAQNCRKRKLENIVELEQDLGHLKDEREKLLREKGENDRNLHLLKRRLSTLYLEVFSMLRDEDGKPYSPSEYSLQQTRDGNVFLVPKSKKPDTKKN
Outline: (§1)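 Murine BV-2 microglia in DMEM/10% FBS, 2.0 × 10⁴ cells per well, treated at 20 μM for 24 h in triplicate. Lysates in NP-40 Tris buffer (pH 8.0) diluted tenfold; HO-1 measured by sandwich ELISA with HRP-streptavidin and Amplex Red fluorescence (ex 530/em 590 nm). Expressed as % of 0.04% DMSO vehicle control ± SEM; sulforaphane 5 μM as reference.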

[2] = biological target: T1, Nuclear factor erythroid 2-related factor 2 (Mus musculus); experiment: Induction of Nrf2-dependent HO1 protein level in mouse BV-2 cells at 20 uM after 24 hrs by sandwich ELISA; assay type: cell-based; outline: as §1

SMILES | fold change (FC) [1] | Activity [2] [%]
COc1cccc(S(=O)(=O)/C=C/c2ccc(F)cc2)c1 | 1.6 | 160
COc1ccc(S(=O)(=O)/C=C/c2ccccc2N)cc1 | 1.4 | 141
O=S(=O)(/C=C/c1cccc(Cl)c1)c1ccc(Cl)cc1 | – | 127
O=S(=O)(/C=C/c1ccccc1Cl)c1ccc(Cl)cc1 | – | 169
COc1ccccc1S(=O)(=O)/C=C/c1ccccc1C(F)(F)F | 3.3 | 328
COc1ccc(S(=O)(=O)/C=C/c2cccc(C(F)(F)F)c2)cc1OC | – | 153
O=S(=O)(/C=C/c1cccc(C(F)(F)F)c1)c1ccc(F)cc1 | – | 158
COc1ccccc1S(=O)(=O)/C=C/c1ccccc1F | 3.7 | 373
COc1ccccc1S(=O)(=O)/C=C/c1ccc(Cl)cc1 | 3.3 | 330
COc1ccc(S(=O)(=O)/C=C/c2ccc(F)cc2)cc1 | 1.8 | 177
O=S(=O)(/C=C/c1cccc(Cl)c1)c1ccc(F)cc1 | – | 137
COc1cccc(S(=O)(=O)/C=C/c2cccc(Cl)c2)c1 | 1.1 | 111
COc1ccc(S(=O)(=O)/C=C/c2cccc(Cl)c2)cc1 | 1.2 | 125
COc1ccccc1S(=O)(=O)/C=C/c1ccc(C(F)(F)F)cc1 | 3.6 | 357
COc1ccc(S(=O)(=O)/C=C/c2ccccc2F)cc1 | 1.7 | 174
O=S(=O)(/C=C/c1ccc(F)cc1)c1ccc(F)cc1 | – | 141
COc1ccccc1S(=O)(=O)/C=C/c1cccc(C(F)(F)F)c1 | 2.6 | 256
COc1cccc(S(=O)(=O)/C=C/c2ccc(Cl)cc2)c1 | 2.3 | 228
COc1cccc(S(=O)(=O)/C=C/c2cccc(F)c2)c1 | 1.4 | 136

SMILES | fold change (FC) [1] | Activity [2] [%]
O=S(=O)(/C=C/c1ccc(Cl)cc1)c1ccc(Cl)cc1 | – | 117
COc1ccccc1S(=O)(=O)/C=C/c1cccc(Cl)c1 | 2.4 | 245
COc1ccc(S(=O)(=O)/C=C/c2ccc(Cl)cc2)cc1 | 1.7 | 169
O=S(=O)(/C=C/c1cccc(F)c1)c1ccc(F)cc1 | – | 177
O=S(=O)(/C=C/c1ccccc1F)c1ccc(Cl)cc1 | – | 107
COc1ccc(S(=O)(=O)/C=C/c2cccc(OC)c2)cc1 | 1.5 | 146
COc1ccc(S(=O)(=O)/C=C/c2ccccc2OC)cc1 | 1.2 | 126
COc1ccccc1S(=O)(=O)/C=C/c1cccc(F)c1 | 3.5 | 353
O=S(=O)(/C=C/c1ccccc1F)c1ccc(F)cc1 | – | 241
O=S(=O)(/C=C/c1cccc(C(F)(F)F)c1)c1ccccc1 | – | 188
COc1ccc(S(=O)(=O)/C=C/c2cccc(F)c2)cc1 | 2 | 203
O=S(=O)(/C=C/c1ccccc1C(F)(F)F)c1ccc(Cl)cc1 | – | 242
COc1cccc(S(=O)(=O)/C=C/c2cccc(C(F)(F)F)c2)c1 | 2 | 204
O=S(=O)(/C=C/c1ccc(C(F)(F)F)cc1)c1ccc(Cl)cc1 | – | 140
O=S(=O)(/C=C/c1ccc(Cl)cc1)c1ccc(F)cc1 | – | 112
COc1ccc(/C=C/S(=O)(=O)c2ccc(OC)cc2)cc1 | 1.3 | 133
O=S(=O)(/C=C/c1cccc(C(F)(F)F)c1)c1ccc(Cl)cc1 | – | 111
COc1ccc(S(=O)(=O)/C=C/c2ccccc2C(F)(F)F)cc1OC | – | 204
COc1ccc(S(=O)(=O)/C=C/c2ccc(C(F)(F)F)cc2)cc1OC | – | 119

SMILES | fold change (FC) [1] | Activity [2] [%]
O=S(=O)(/C=C/c1cccc(F)c1)c1ccc(Cl)cc1 | – | 105
O=S(=O)(/C=C/c1ccccc1C(F)(F)F)c1ccc(F)cc1 | – | 248
O=S(=O)(/C=C/c1ccc(F)cc1)c1ccc(Cl)cc1 | – | 111
COc1cccc(S(=O)(=O)/C=C/c2ccc(C(F)(F)F)cc2)c1 | 1.5 | 148
COc1ccc(S(=O)(=O)/C=C/c2ccccc2C(F)(F)F)cc1 | 2.6 | 258
COc1ccc(S(=O)(=O)/C=C/c2ccccc2OC(F)(F)F)cc1 | 2.1 | 212
O=S(=O)(/C=C/c1ccccc1Cl)c1ccc(F)cc1 | – | 225
COc1cccc(S(=O)(=O)/C=C/c2ccccc2C(F)(F)F)c1 | 2.5 | 251
COc1cccc(S(=O)(=O)/C=C/c2ccccc2F)c1 | 1.5 | 148
COc1ccc(S(=O)(=O)/C=C/c2ccc(C(F)(F)F)cc2)cc1 | 1.5 | 154
COc1cccc(S(=O)(=O)/C=C/c2ccccc2Cl)c1 | 2.8 | 284
COc1ccc(S(=O)(=O)/C=C/c2ccccc2Cl)cc1 | 1.6 | 158
O=S(=O)(/C=C/c1ccccc1C(F)(F)F)c1ccccc1 | – | 193
COc1ccc(S(=O)(=O)/C=C/c2cccc(C(F)(F)F)c2)cc1 | 2.1 | 214
COc1ccc(C(=O)/C=C/c2ccccc2C(F)(F)F)cc1 | – | 164
COc1ccc([S+]([O-])/C=C/c2ccccc2C(F)(F)F)cc1 (stereo not drawn) | – | 134
O=S(=O)(/C=C/c1ccc(C(F)(F)F)cc1)c1ccccc1 | – | 155
COc1ccccc1S(=O)(=O)/C=C/c1ccc(F)cc1 | 2.6 | 259
O=S(=O)(/C=C/c1ccc(C(F)(F)F)cc1)c1ccc(F)cc1 | – | 125
